{"source": "ChEMBL document CHEMBL1139225", "about": "“Metabolism-based identification of a potent thrombin receptor antagonist” (J Med Chem, 2007)", "key": {"[1]": {"biological_target": "T1, Proteinase-activated receptor 1 (Homo sapiens, UniProt P25116)", "T1 sequence (P25116 whole entry)": "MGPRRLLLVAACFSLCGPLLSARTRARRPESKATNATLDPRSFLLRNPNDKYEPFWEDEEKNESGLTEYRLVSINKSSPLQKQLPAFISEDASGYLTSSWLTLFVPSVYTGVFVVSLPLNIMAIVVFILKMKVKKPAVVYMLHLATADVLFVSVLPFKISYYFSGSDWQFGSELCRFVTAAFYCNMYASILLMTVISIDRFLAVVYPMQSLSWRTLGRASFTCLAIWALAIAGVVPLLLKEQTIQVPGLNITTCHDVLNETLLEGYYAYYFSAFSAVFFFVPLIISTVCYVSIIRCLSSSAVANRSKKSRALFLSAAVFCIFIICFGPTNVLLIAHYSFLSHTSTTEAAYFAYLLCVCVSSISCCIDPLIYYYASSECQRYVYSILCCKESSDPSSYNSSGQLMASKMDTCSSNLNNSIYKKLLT", "experiment": "Displacement of [3H]haTRAP from PAR1 in human platelet membrane", "format": "cell membranes"}, "[2]": {"experiment": "Cmax in Sprague-Dawley rat at 300 mg/kg, po after 1 day", "format": "ADME, organism-based", "set-up": "dose 300 mg/kg, route oral", "conditions": "in vivo", "how_it_was_run": "(§1)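 Fed male Sprague Dawley rats, four per group, given the compound orally once daily for 10 consecutive days in 0.4% methylcellulose (100 and 300 mg/kg groups). On day 1 and day 10, plasma concentrations of parent and hydroxylated metabolites were measured at 1, 2, 4, 8, 12 and 24 h, giving AUC(0-24 h) and Cmax.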"}, "[3]": {"experiment": "Cmax in Sprague-Dawley rat at 300 mg/kg, po after 10 days", "format": "ADME, organism-based", "set-up": "dose 300 mg/kg, route oral", "conditions": "in vivo", "how_it_was_run": "as §1"}, "Platelet": {"test_system": "Platelet", "experiment": "Inhibition of haTRAP-induced platelet aggregation in cynomolgus monkey at 1 mg/kg after 6 hrs", "format": "functional, organism-based", "set-up": "dose 1 mg/kg", "conditions": "Macaca fascicularis", "how_it_was_run": "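Ex-vivo assay in cynomolgus monkeys. The compound was given orally as a single dose (1 mg/kg or 3 mg/kg in 20% HPβCD). Platelet aggregation induced by haTRAP was then measured in samples taken after dosing, at time points up to 24 h.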"}, "[4]": {"experiment": "AUC (0-24h) in cynomolgus monkey at 1 mg/kg, po", "format": "ADME, organism-based, Macaca fascicularis", "set-up": "time < 24 hr, dose 1 mg/kg, route oral", "conditions": "plasma", "how_it_was_run": "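Cynomolgus monkeys received a single oral dose of 1 mg/kg in 20% HPβCD. Blood levels were followed at various time points afterwards.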"}, "[5]": {"experiment": "AUC (0-24h) in Sprague-Dawley rat at 300 mg/kg, po after 10 days", "format": "ADME, organism-based", "set-up": "time < 24 hr, dose 300 mg/kg, route oral", "conditions": "plasma", "how_it_was_run": "as §1"}, "[6]": {"experiment": "AUC (0-6h) in rat after oral administration", "format": "ADME, organism-based", "set-up": "time < 6 hr, route oral", "conditions": "plasma"}, "[7]": {"experiment": "AUC (0-24h) in Sprague-Dawley rat at 300 mg/kg, po after 1 day", "format": "ADME, organism-based", "set-up": "time < 24 hr, dose 300 mg/kg, route oral", "conditions": "plasma", "how_it_was_run": "as §1"}, "[8]": {"experiment": "AUC (0-6h) in rat at 10 mg/kg, po", "format": "ADME, organism-based", "set-up": "time < 6 hr, dose 10 mg/kg, route oral", "conditions": "plasma", "how_it_was_run": "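Rat oral pharmacokinetics at 10 mg/kg dosed in 20% HPβCD. Plasma exposure was reported as AUC(0-6).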"}, "[9]": {"experiment": "Solubility of the compound", "format": "physicochemical"}, "Rattus norvegicus [10]": {"test_system": "Rattus norvegicus", "experiment": "Increase in liver to body weight ratio in Sprague-Dawley rat at 300 mg/kg, po", "format": "functional", "how_it_was_run": "(§2)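 Ten-day enzyme induction study. Fed male Sprague Dawley rats, four per group, were dosed orally once daily at 100 or 300 mg/kg in 0.4% methylcellulose. Liver/body weight ratio, spectral cytochrome P450, and CYP1A and CYP2B levels were expressed relative to a control group.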"}, "Rattus norvegicus [11]": {"test_system": "Rattus norvegicus", "experiment": "Increase in hepatic enzyme CYP2B in Sprague-Dawley rat at 300 mg/kg, po", "format": "functional", "how_it_was_run": "as §2"}, "Rattus norvegicus [12]": {"test_system": "Rattus norvegicus", "experiment": "Increase in hepatic enzyme CYP2B in Sprague-Dawley rat at 100 mg/kg, po", "format": "functional", "how_it_was_run": "as §2"}, "Rattus norvegicus [13]": {"test_system": "Rattus norvegicus", "experiment": "Increase in hepatic enzyme CYP1A in Sprague-Dawley rat at 100 mg/kg, po", "format": "functional", "how_it_was_run": "as §2"}, "Rattus norvegicus [14]": {"test_system": "Rattus norvegicus", "experiment": "Increase in hepatic enzyme CYP1A in Sprague-Dawley rat at 300 mg/kg, po", "format": "functional", "how_it_was_run": "as §2"}, "Rattus norvegicus [15]": {"test_system": "Rattus norvegicus", "experiment": "Increase in liver to body weight ratio in Sprague-Dawley rat at 100 mg/kg, po", "format": "functional", "how_it_was_run": "as §2"}}, "note": "Calls of active or inactive are those of the source. The calls are words filed in the database; no cut-off is given here."}
{"smiles": "C[C@H]1OC(=O)[C@@H]2C[C@@H]3CC(F)(F)CC[C@H]3[C@H](/C=C/c3ccc(-c4ccccc4Cl)cn3)[C@H]12", "values": [{"measurement": "IC50", "setting": "[1]", "value": 11, "unit": "nM"}]}
{"smiles": "Cc1cccc(-c2ccc(/C=C/[C@H]3[C@@H]4CCC(F)(F)C[C@H]4C[C@H]4C(=O)O[C@H](C)[C@@H]34)nc2)c1", "values": [{"measurement": "IC50", "setting": "[1]", "value": 80, "unit": "nM"}]}
{"smiles": "C[C@H]1OC(=O)[C@@H]2C[C@@H]3C[C@H](O)CC[C@H]3[C@H](/C=C/c3ccc(-c4cc(Cl)ccc4Cl)cn3)[C@H]12", "values": [{"measurement": "IC50", "setting": "[1]", "value": 97, "unit": "nM"}]}
{"smiles": "C[C@H]1OC(=O)[C@@H]2C[C@@H]3C[C@@H](O)CC[C@H]3[C@H](/C=C/c3ccc(-c4cccc(C(F)(F)F)c4)cn3)[C@H]12", "values": [{"measurement": "IC50", "setting": "[1]", "value": 23, "unit": "nM"}, {"measurement": "Cmax", "setting": "[2]", "value": 11000, "unit": "ng/mL"}, {"measurement": "Cmax", "setting": "[3]", "value": 47000, "unit": "ng/mL"}, {"measurement": "Activity", "setting": "Platelet", "value": "Active"}, {"measurement": "AUC(0-t) at 24 h", "setting": "[4]", "value": 73, "unit": "ng·h/mL"}, {"measurement": "AUC at 24 h", "setting": "[5]", "value": 81000, "unit": "ng·h/mL"}, {"measurement": "AUC(0-t) at 6 h", "setting": "[6]", "value": 3150, "unit": "ng·h/mL"}, {"measurement": "AUC(0-t) at 24 h", "setting": "[7]", "value": 18000, "unit": "ng·h/mL"}]}
{"smiles": "C[C@H]1OC(=O)[C@@H]2C[C@@H]3C[C@H](O)CC[C@H]3[C@H](/C=C/c3ccc(-c4cccc(F)c4)cn3)[C@H]12", "values": [{"measurement": "IC50", "setting": "[1]", "value": 28, "unit": "nM"}]}
{"smiles": "C[C@H]1OC(=O)[C@@H]2C[C@@H]3CC(F)(F)CC[C@H]3[C@H](/C=C/c3ccc(-c4cccc(C(F)(F)F)c4)cn3)[C@H]12", "values": [{"measurement": "IC50", "setting": "[1]", "value": 37, "unit": "nM"}, {"measurement": "AUC(0-t) at 6 h", "setting": "[8]", "value": 1200, "unit": "ng·h/mL"}, {"measurement": "solubility", "setting": "[9]", "value": 5, "unit": "µM"}]}
{"smiles": "C[C@H]1OC(=O)[C@@H]2C[C@@H]3CCCC[C@H]3[C@H](/C=C/c3ccc(-c4cccc(C(F)(F)F)c4)cn3)[C@H]12", "values": [{"measurement": "Activity", "setting": "Rattus norvegicus [10]", "value": 34, "unit": "%"}, {"measurement": "Activity", "setting": "Rattus norvegicus [11]", "value": 21}, {"measurement": "Activity", "setting": "Rattus norvegicus [12]", "value": 2.5}, {"measurement": "Cmax", "setting": "[2]", "value": 29000, "unit": "ng/mL"}, {"measurement": "Cmax", "setting": "[3]", "value": 17000, "unit": "ng/mL"}, {"measurement": "Activity", "setting": "Rattus norvegicus [13]", "value": 1.8}, {"measurement": "Activity", "setting": "Rattus norvegicus [14]", "value": 3.6}, {"measurement": "AUC at 24 h", "setting": "[5]", "value": 21000, "unit": "ng·h/mL"}, {"measurement": "Activity", "setting": "Rattus norvegicus [15]", "value": 10, "unit": "%"}, {"measurement": "AUC(0-t) at 24 h", "setting": "[7]", "value": 35000, "unit": "ng·h/mL"}]}
{"smiles": "C[C@H]1OC(=O)[C@@H]2C[C@H]3[C@@H](CCCC3(F)F)[C@H](/C=C/c3ccc(-c4cccc(C(F)(F)F)c4)cn3)[C@H]12", "values": [{"measurement": "IC50", "setting": "[1]", "value": 53, "unit": "nM"}, {"measurement": "AUC(0-t) at 6 h", "setting": "[8]", "value": 1200, "unit": "ng·h/mL"}, {"measurement": "solubility", "setting": "[9]", "value": 5, "unit": "µM"}]}
{"smiles": "Cc1ccc(-c2ccc(/C=C/[C@H]3[C@@H]4CC[C@@H](O)C[C@H]4C[C@H]4C(=O)O[C@H](C)[C@@H]34)nc2)cc1", "values": [{"measurement": "IC50", "setting": "[1]", "value": 1370, "unit": "nM"}]}
{"smiles": "C[C@H]1OC(=O)[C@@H]2C[C@@H]3C[C@H](O)CC[C@H]3[C@H](/C=C/c3ccc(-c4cccc(Cl)c4)cn3)[C@H]12", "values": [{"measurement": "IC50", "setting": "[1]", "value": 38.5, "unit": "nM"}]}
{"smiles": "C[C@H]1OC(=O)[C@@H]2C[C@@H]3CC[C@H](O)C[C@H]3[C@H](/C=C/c3ccc(-c4cccc(C(F)(F)F)c4)cn3)[C@H]12", "values": [{"measurement": "IC50", "setting": "[1]", "value": 845, "unit": "nM"}]}
{"smiles": "C[C@H]1OC(=O)[C@@H]2C[C@@H]3CC(F)(F)CC[C@H]3[C@H](/C=C/c3ccc(-c4cccc(Cl)c4)cn3)[C@H]12", "values": [{"measurement": "IC50", "setting": "[1]", "value": 12, "unit": "nM"}, {"measurement": "AUC(0-t) at 6 h", "setting": "[8]", "value": 1200, "unit": "ng·h/mL"}, {"measurement": "solubility", "setting": "[9]", "value": 5, "unit": "µM"}]}
